# Many of the other results were omitted from the sample, so hits are more common in it than they were.
# PostGolgi ctrl – growth inhibition of yeast control strain, primary screen, counter-screen for post-Golgi transport modulator project | efflux-deficient yeast background strain, growth absorbance A615, 16 h | inhibition, % at 10 µM | 5% of 98,000 active | AID 738, 2007
# Yeast growth inh – growth inhibitors of yeast BB579 in restrictive medium, primary screen, yeast lifespan-shortening project, S. cerevisiae; 0.51% of 140,000 active; OD615, 48 h; inhibition, % at 10 µM;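 active = inhibition above a set limit, 3 SD over the mean compound inhibition, cut at about 44% in these data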
#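 System: DeaD yeast strain BB579; buffer or medium: CSMM-D dextrose restrictive medium; technique: OD at 615 nm; schedule: 4 h cell preincubation, 48 h compound exposure, 30 °C humidified; doses: single 10 µM dose; controls: amphotericin B 10 µg/mL, positive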
# Yeast lifespan up – compounds extending yeast replicative lifespan, primary screen, S. cerevisiae, OD615 | AID 775, 2007 | S. cerevisiae growth with nicotinamide; deaD strain in restrictive glucose medium | inhibition of the nicotinamide effect, % at 10 µM | 0.68% of 130,000 active;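 active = inhibition above a set limit, placed 3 SD over the median of all compounds, cut at about 26% in these data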;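 also: 0% = nicotinamide-treated wells and 100% = cells grown without nicotinamide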
#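 Buffer or medium: CSMM-D glucose medium, restrictive; test system: modified budding yeast, DeaD strain; compound: single dose 10 µM compound, 0.25% DMSO; schedule: culture preincubation 4 h, compound exposure 48 h, both 30 °C; detection: optical density (absorbance) at 615 nm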
# PostGolgi yeast – phenotypic screen on post-Golgi transport, primary screen; inhibition, % at 10 µM; post-Golgi transport phenotypic cell assay; AID 739, 2007; 0.9% of 98,000 active;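 also: yeast cells grown in 1536-well plates; yeast grown about 18 h at 30C before absorbance read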
# * marks the source's active call; other numbers are inactive results; . = not tested or not shown. Rule as the data show it, unless noted: active = inhibition above about 30%; inactive = the rest.
SMILES,PostGolgi ctrl,Yeast growth inh,Yeast lifespan up,PostGolgi yeast
O=C(CSc1nnc(-c2ccccn2)n1Cc1ccco1)c1ccc(Cl)cc1,20,-52,-5,9
COC(=O)c1ccc(COC(=O)CCC(=O)c2cccs2)cc1,.,5,-4,.
Cc1ccc(S(=O)(=O)N2CCOCC2)cc1NC(=O)COC(=O)CCC(=O)c1cccs1,-2,-9,-15,6
O=C(COC(=O)c1cccc(S(=O)(=O)N2CCc3ccccc3C2)c1)NCc1ccco1,43*,-28,-10,-5
COc1ccc(/C=C2\SC(=N)N(c3nccs3)C2=O)cc1OC,.,-28,38*,.
COc1ccc(CNC2CC(=O)N(C)C2=O)cc1 (centres undefined),35*,-29,-5,11
Nc1nonc1-c1nc2ccccc2n1Cc1ccccc1,42*,-89,-12,-8
O=C(CN1CCN(c2ccccc2)CC1)Nc1ccc(OCc2ccccc2)cc1,48*,-36,-5,2
Cc1ccc(Cn2ncn3c(cc4ccccc43)c2=O)cc1,35*,-45,-26,2
Cc1cc(C)nc(SCc2ccc(C(=O)NNC(=O)Nc3cccc(Cl)c3)cc2)n1,.,-35,-3,.
O=C(CCC(=O)c1ccc(F)cc1)Nc1cccc(S(=O)(=O)Nc2cccc(Cl)c2)c1,.,-32,13,.
COc1nc(N=C(N)N)nc2ccc(C)cc12,.,-40,1,.
O=C(NCc1cccnc1)/C(=C/c1ccc(-c2cccc(Cl)c2)o1)S(=O)(=O)c1ccccc1,37*,-62,5,11
O=C(CN1CCN(S(=O)(=O)c2ccc(F)cc2)CC1)Nc1ccc(Cl)c(C(F)(F)F)c1,33*,-33,-19,0
N#Cc1ccc(-c2ccc(OCC(=O)NCCc3ccccc3)cc2)cc1,.,-52,46*,.
O=C(Nc1ccccc1-c1ccccc1)c1ccc(Br)o1,35*,-2,-11,-2
Brc1ccccc1-c1nnc(CSc2nncn2-c2ccccc2)o1,24,-78,-2,7
N=c1c2c(-c3ccccc3)c(-c3ccccc3)oc2ncn1CCN1CCOCC1,72*,10,-22,1
COC(=O)c1ccccc1NC(=O)CNc1cc(Cl)ccc1N1CCOCC1,35*,-25,-19,6
O=C(Nc1nccs1)c1ccc(-c2ccc(Cl)cc2Cl)o1,.,-43,0,.
O=C(NCCCNCc1ccccc1)c1ccncc1,7,-47,-2,-4
Cc1ccc(C23CC4CC(CC(NC(=O)N5CCN(C)CC5)(C4)C2)C3)cc1,7,-36,-16,2
O=C(c1cc2c(s1)CCCC2)N1CCN(Cc2ccc3c(c2)OCO3)CC1,27,-52,-5,36*
COc1ccc(S(=O)(=O)N(CCc2ccccc2)CC(=O)O)cc1C,-3,-1,-14,-4
Cc1ccc2nc(N/N=C\c3ccc([N+](=O)[O-])o3)nc(-c3ccccc3)c2c1,99*,-80,-8,108*
SMILES,PostGolgi ctrl,Yeast growth inh,Yeast lifespan up,PostGolgi yeast
O=C(CSc1nnc(-c2ccccn2)n1Cc1ccco1)c1ccccc1,31*,-34,-2,2
CC(=NC1CC1)c1c(-c2ccccc2)[nH]n(-c2nc3ccccc3s2)c1=O,36*,-43,-19,-4
O=C(CCC1N=C2c3ccccc3N=C(SCc3cccc(Cl)c3)N2C1=O)NCc1ccco1 (centres undefined),8,-42,-18,1
COc1cc2c(C(=O)N3CCN(c4ccccc4C)CC3)c(C)oc2cc1Br,57*,-45,-4,-3
O=C1c2cnc3nc(SCc4ccc(Cl)cc4)nn3c2CC2c3ccccc3CCN12 (centres undefined),35*,-25,-2,18
COc1ccc(C(=O)Nc2nc(C)c(C(=O)N(C)C)s2)cc1OC,34*,-3,-23,9
CC(C)C(c1nnnn1C(C)(C)C)N1CCC(Cc2ccccc2)CC1 (centres undefined),.,-48,25,.
Cc1cc(C)n(-c2nc3ccccc3n3nnnc23)n1,34*,-16,-32,5
Cc1cc(NC(=O)NC(=O)c2cccc(OC(F)(F)C(F)F)c2)n[nH]1,33*,-44,-10,-11
CC(NC(=O)CCC1COc2ccccc2O1)c1ccccc1 (centres undefined),-8,-7,-2,2
O=S(=O)(Nc1ccc(-n2cccc2)cc1)c1ccccc1,33*,-19,-13,4
O=C(Cc1cccs1)N1CCN(S(=O)(=O)c2ccc(Br)cc2)CC1,.,-39,2,.
CCN(CC)CCOC(=O)C1(c2ccccc2)CCCC1,-6,-59,5,4
Cc1ccc(SCCNC(=O)c2ccc(C)c([N+](=O)[O-])c2)cc1,9,-52,-21,0
Cc1ccc(OCC(O)Cn2c3ccccc3c3ccccc32)cc1 (centres undefined),41*,-60,-17,-1
COc1ccccc1N1CCN(C(=O)c2c(C)cc(=O)oc2C)CC1,-1,-50,1,11
CC(C)c1ccc(C(C(=O)NC(C)(C)C)N(C(=O)CNC(=O)c2ccco2)c2cccnc2)cc1 (centres undefined),.,-19,.,.
Cc1ccc2nc(NC(=O)CCNS(=O)(=O)c3ccc(Br)s3)sc2c1,42*,-18,-7,4
N#Cc1c(C(F)(F)F)cc(-c2cccc(Cl)c2)[nH]c1=O,21,-4,-13,1
Cc1nc(NC(=O)c2cccc(-c3cc4ccccc4oc3=O)c2)ccc1Br,.,-39,0,.
CCOC(=O)C(=Cc1ccc(F)cc1)C(=O)OCC,9,-48,78*,4
Cc1nnsc1C(=O)NNS(=O)(=O)c1ccccc1,38*,-47,-21,2
CN(C)c1ccc(N=Nc2ccccc2C(=O)OCC(=O)Nc2ccccc2C(F)(F)F)cc1,.,-24,29*,.
CCCCCOC(=O)CC(C(=O)OCCCCC)N1CCCCC1 (centres undefined),.,-22,.,.
CCCOc1ccc(NC(=O)C(=O)NCCCn2ccnc2)cc1,.,-29,-5,.
SMILES,PostGolgi ctrl,Yeast growth inh,Yeast lifespan up,PostGolgi yeast
COCCn1c(=NC(=O)CSCC(=O)NC2CCCCC2)sc2cc(OC)ccc21,48*,-19,-4,5
CC(C)Sc1nnc(Cn2c(=O)sc3ccccc32)n1-c1ccccc1,32*,-9,3,4
Fc1cccc(Cl)c1CSc1nnc(COc2cccc3cccnc23)o1,62*,-19,5,4
COc1ccc(S(=O)(=O)NC(CC(=O)NCc2ccco2)C(C)C)cc1 (centres undefined),38*,-46,-10,0
O=C(NCC(c1cccnc1)N1CCN(c2ccccc2)CC1)c1ccc2c(c1)OCO2 (centres undefined),8,-29,-16,74*
N#CC(C#N)=C(Nc1ccc(F)cc1)SCc1cccc(F)c1,.,-16,1,.

# High-throughput results as filed in PubChem.
